From ChEMBL document CHEMBL2434893, “Synthesis, DNA binding and anti-leukemic activity of an aminoacyl nucleolipid” (Bioorg Med Chem Lett, 2013)
pKd: −log10 of the molar value. The source made the active and inactive calls. No cut-off for these calls is given here.

Experiments:
[1] = test system: LOX IMVI; experiment: Cytotoxicity against human LOXIMVI cells assessed as cell growth at 10 uM after 48 hrs by SRB assay relative to control; format: functional; details: read-out: Activity
Procedure, shortened: (§1)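 NCI Developmental Therapeutics Program 60-cell-line screen at a single dose of 10 μM. Cells incubated with compound for 48 h at 37 °C before viability determination.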

[2] = test system: U-251; experiment: Cytotoxicity against human U251 cells assessed as cell growth at 10 uM after 48 hrs by SRB assay relative to control; format: functional; details: U-251, 48 h, read-out: Activity
Procedure, shortened: (§2)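 Single-dose (10 μM) screen run by the NCI Developmental Therapeutics Program on its 60 human cancer cell line panel. Viability was determined after 48 h incubation with the cells at 37 °C.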

[3] = test system: SF-268; experiment: Cytotoxicity against human SF268 cells assessed as cell growth at 10 uM after 48 hrs by SRB assay relative to control; format: functional; details: SF-268, 48 h, read-out: Activity; procedure, shortened: as §1
[4] = test system: NCI-H522; experiment: Cytotoxicity against human NCI-H522 cells assessed as cell growth at 10 uM after 48 hrs by SRB assay relative to control; format: functional; details: NCI-H522, 48 h, read-out: Activity; procedure, shortened: as §1
[5] = test system: NCI-H23; experiment: Cytotoxicity against human NCI-H23 cells assessed as cell growth at 10 uM after 48 hrs by SRB assay relative to control; format: functional; details: NCI-H23, 48 h, read-out: Activity; procedure, shortened: as §1
[6] = test system: SR; experiment: Cytotoxicity against human SR cells assessed as cell growth at 10 uM after 48 hrs by SRB assay relative to control; format: functional; details: read-out: Activity; procedure, shortened: as §2
[7] = test system: MOLT-4; experiment: Cytotoxicity against human MOLT4 cells assessed as cell growth at 10 uM after 48 hrs by SRB assay relative to control; format: functional; details: MOLT-4, 48 h, read-out: Activity; procedure, shortened: as §1
[8] = test system: HL-60(TB); experiment: Cytotoxicity against human HL-60(TB) cells assessed as cell growth at 10 uM after 48 hrs by SRB assay relative to control; format: functional; details: HL-60, 48 h, read-out: Activity
Procedure, shortened: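 Single-dose screen run by the NCI Developmental Therapeutics Program on its 60 human cancer cell line panel, leukemia lines included. Cells were exposed to 10 μM ligand and incubated at 37 °C for 48 h. Cell viability was then determined.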

[9] = Binding affinity to GRP78 duplex DNA (unknown origin) assessed as DNA-compound complex formation at 3.9 mM measured at 36 hrs by dynamic light scattering analysis relative to control
Procedure, shortened: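 DNA (1.1 μM), with or without ligand at 3.9 mM, incubated 36 h in phosphate buffer. Particle size then measured by dynamic light scattering against native DNA and ligand alone.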

[10] = Binding affinity to GRP78 duplex DNA (unknown origin) at 0.2 to 3.9 mM by CD spectrophotometric analysis
Procedure, shortened: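 CD spectra recorded on duplex DNA (1.1 μM) in phosphate buffer (140 mM KCl, 1 mM MgCl₂, 5 mM sodium phosphate, pH 7.2) titrated with ligand 0–3.9 mM. Samples prepared as for melting. Molar ellipticity followed at the 260–280 nm maximum and the 248 nm minimum.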

[11] = Binding affinity to GRP78 duplex DNA (unknown origin) assessed as change in duplex DNA hyperchromicity at 0.9 to 3.9 mM after 36 hrs by thermal denaturation assay
Procedure, shortened: (§3)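 Duplex DNA (1.1 μM) annealed from complementary strands in phosphate buffer (140 mM KCl, 1 mM MgCl₂, 5 mM sodium phosphate, pH 7.2), with ligand 0.2–3.9 mM. Melting followed as % hyperchromicity at 260 nm over 5–90 °C. Tm shift measured against native duplex.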

[12] = Binding affinity to GRP78 duplex DNA (unknown origin) assessed as change in melting temperature at 0.2 mM after 36 hrs by thermal denaturation assay; procedure, shortened: as §3
[13] = Binding affinity to GRP78 duplex DNA (unknown origin) after 36 hrs by gel shift mobility assay
Procedure, shortened: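 Complementary strands (0.57 μM) annealed in 30% sucrose in TAE buffer (89 mM Tris/acetate, 2.5 mM EDTA, […]), incubated 36 h at 37 °C with ligand at 0, 5, 25, 50, 100 equiv per DNA phosphate (0, 0.2, 0.9, 1.9, 3.9 mM). Run on 24% native PAGE. DNA bands visualized by UV-shadowing at 260 nm. K_D taken from the duplex band ratio with versus without ligand.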

[14] = test system: MDA-MB-468; experiment: Cytotoxicity against human MDA-MB-468 cells assessed as cell growth at 10 uM after 48 hrs by SRB assay relative to control; format: functional; details: MDA-MB-468, 48 h, read-out: Activity; procedure, shortened: as §1
[15] = test system: BT-549; experiment: Cytotoxicity against human BT549 cells assessed as cell growth at 10 uM after 48 hrs by SRB assay relative to control; format: functional; details: BT-549, 48 h, read-out: Activity; procedure, shortened: as §1
[16] = test system: MDA-MB-231; experiment: Cytotoxicity against human MDA-MB-231 cells assessed as cell growth at 10 uM after 48 hrs by SRB assay relative to control; format: functional; details: MDA-MB-231, 48 h, read-out: Activity; procedure, shortened: as §1
[17] = test system: MCF7; experiment: Cytotoxicity against human MCF7 cells assessed as cell growth at 10 uM after 48 hrs by SRB assay relative to control; format: functional; details: MCF7, 48 h, read-out: Activity; procedure, shortened: as §1
[18] = test system: PC-3; experiment: Cytotoxicity against human PC3 cells assessed as cell growth at 10 uM after 48 hrs by SRB assay relative to control; format: functional; details: PC-3, 48 h, read-out: Activity; procedure, shortened: as §1
[19] = test system: UO-31; experiment: Cytotoxicity against human UO31 cells assessed as cell growth at 10 uM after 48 hrs by SRB assay relative to control; format: functional; details: UO-31, 48 h, read-out: Activity; procedure, shortened: as §2
[20] = test system: TK-10; experiment: Cytotoxicity against human TK10 cells assessed as cell growth at 10 uM after 48 hrs by SRB assay relative to control; format: functional; details: TK-10, 48 h, read-out: Activity; procedure, shortened: as §2
[21] = test system: SN12C; experiment: Cytotoxicity against human SN12C cells assessed as cell growth at 10 uM after 48 hrs by SRB assay relative to control; format: functional; details: read-out: Activity; procedure, shortened: as §2
[22] = test system: RXF 393; experiment: Cytotoxicity against human RXF393 cells assessed as cell growth at 10 uM after 48 hrs by SRB assay relative to control; format: functional; details: RXF 393, 48 h, read-out: Activity; procedure, shortened: as §1
[23] = test system: ACHN; experiment: Cytotoxicity against human ACHN cells assessed as cell growth at 10 uM after 48 hrs by SRB assay relative to control; format: functional; details: read-out: Activity; procedure, shortened: as §1
[24] = test system: 786-0; experiment: Cytotoxicity against human 786-0 cells assessed as cell growth at 10 uM after 48 hrs by SRB assay relative to control; format: functional; details: 786-0, 48 h, read-out: Activity; procedure, shortened: as §1
[25] = Cytotoxicity against human NCI-ADR-RES cells assessed as cell growth at 10 uM after 48 hrs by SRB assay relative to control; format: functional; details: read-out: Activity; procedure, shortened: as §1
[26] = test system: OVCAR-5; experiment: Cytotoxicity against human OVCAR5 cells assessed as cell growth at 10 uM after 48 hrs by SRB assay relative to control; format: functional; details: OVCAR-5, 48 h, read-out: Activity; procedure, shortened: as §1
[27] = test system: OVCAR-3; experiment: Cytotoxicity against human OVCAR3 cells assessed as cell growth at 10 uM after 48 hrs by SRB assay relative to control; format: functional; details: OVCAR-3, 48 h, read-out: Activity; procedure, shortened: as §1
[28] = test system: UACC-257; experiment: Cytotoxicity against human UACC257 cells assessed as cell growth at 10 uM after 48 hrs by SRB assay relative to control; format: functional; details: UACC-257, 48 h, read-out: Activity; procedure, shortened: as §2

Structure (SMILES): CCCCCCCCCCCCCCCC(=O)O[C@@H]1[C@H](OC(=O)CCCCCCCCCCCCCCC)[C@@H](C(=O)N[C@@H](CCCCN)C(=O)OC)O[C@H]1n1cnc2c(=O)[nH]c(NC(=O)C(C)C)nc21.Cl
- growth at 10 µM [1]: 93.5%
- growth at 10 µM [2]: 90.2%
- growth at 10 µM [3]: 97.1%
- growth at 10 µM [4]: 84.4%
- growth at 10 µM [5]: 97.8%
- growth at 10 µM [6]: 9.69%
- growth at 10 µM [7]: 93.4%
- growth at 10 µM [8]: 98.3%
- fold change (FC) [9]: > 2
- Activity [10]: Active
- Activity [11]: Active
- ΔTm [12]: 4 °C
- pKd [13]: 3.15
- growth at 10 µM [14]: 83.1%
- growth at 10 µM [15]: 105%
- growth at 10 µM [16]: 118%
- growth at 10 µM [17]: 96.4%
- growth at 10 µM [18]: 103%
- growth at 10 µM [19]: 87.1%
- growth at 10 µM [20]: 101%
- growth at 10 µM [21]: 105%
- growth at 10 µM [22]: 105%
- growth at 10 µM [23]: 102%
- growth at 10 µM [24]: 98.1%
- growth at 10 µM [25]: 102%
- growth at 10 µM [26]: 108%
- growth at 10 µM [27]: 105%
- growth at 10 µM [28]: 90.1%
